In ChEMBL document CHEMBL1126276, “Synthesis and antimalarial properties of 1-imino derivatives of 7-chloro-3-substituted-3,4-dihydro-1,9(2H,10H)-acridinediones and related structures” (J Med Chem, 1992):

Columns and labels:
Plasmodium berghei [1] = test: Antimalarial activity was measured against mice (Mus musculus) infected with Plasmodium berghei by subcutaneous administration of 640 mg/kg dose; format: organism-based; design: dose 640 mg/kg, route subcutaneous; conditions: in vivo, sc
In short: (§1)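 […] in mice infected with a normal drug-sensitive P. berghei strain. Compound dissolved or suspended in sesame or peanut oil, given as a single subcutaneous dose 72 h postinfection.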

Plasmodium berghei [2] = test: (§2) Antimalarial activity in Plasmodium berghei infected mice (Mus musculus) after 20 mg/kg subcutaneous dose; format: functional; in short: as §1
Plasmodium berghei [3] = test: Antimalarial activity in Plasmodium berghei infected mice (Mus musculus) after 320 mg/kg subcutaneous dose; format: functional; in short: as §1
Plasmodium berghei [4] = test: (§3) Antimalarial activity in Plasmodium berghei infected mice (Mus musculus) after 80 mg/kg subcutaneous dose; format: functional; in short: as §1
Plasmodium berghei [5] = test: (§4) Antimalarial activity in Plasmodium berghei infected mice (Mus musculus) after 40 mg/kg subcutaneous dose; format: functional; in short: as §1
Plasmodium berghei [6] = test: Antimalarial activity in Plasmodium berghei infected mice (Mus musculus) after subcutaneous 160 mg/kg dose; format: functional
In short: (§5)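 Normal drug-sensitive P. berghei strain in mice. Compound dissolved or suspended in sesame or peanut oil, given parenterally as a single subcutaneous dose 72 h postinfection.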

Plasmodium berghei [7] = test: as §2; format: functional; in short: as §5; remark: listed apart in the source
Plasmodium berghei [8] = test: Antimalarial activity in Plasmodium berghei infected mice (Mus musculus) after subcutaneous 320 mg/kg dose; format: functional; in short: as §5
Plasmodium berghei [9] = test: as §4; format: functional; in short: as §5; remark: listed apart in the source
Plasmodium berghei [10] = test: Antimalarial activity in Plasmodium berghei infected mice (Mus musculus) after subcutaneous 640 mg/kg dose; format: functional; in short: as §5
Plasmodium berghei [11] = test: as §3; format: functional; in short: as §5; remark: listed apart in the source
Plasmodium berghei [12] = test: Antimalarial activity in Plasmodium berghei infected mice (Mus musculus) after 160 mg/kg subcutaneous dose; format: functional; in short: as §1
Plasmodium berghei [13] = test: Antimalarial activity Plasmodium berghei infected mice (Mus musculus) after 640 mg/kg subcutaneous dose; format: functional; in short: as §1

Compound	No. of toxic deaths (Plasmodium berghei [1])	Delta mean survival time (Plasmodium berghei [2])	Delta mean survival time (Plasmodium berghei [3])	Delta mean survival time (Plasmodium berghei [4])	Delta mean survival time (Plasmodium berghei [5])	No. of cured mice (Plasmodium berghei [6])	No. of cured mice (Plasmodium berghei [7])	No. of cured mice (Plasmodium berghei [8])	No. of cured mice (Plasmodium berghei [9])	No. of cured mice (Plasmodium berghei [10])	No. of cured mice (Plasmodium berghei [11])	Delta mean survival time (Plasmodium berghei [12])	No. of cured mice (Plasmodium berghei [6]; 160 mg/kg)	No. of cured mice (Plasmodium berghei [7]; 20 mg/kg)	Delta mean survival time (Plasmodium berghei [2]; 20 mg/kg)	Delta mean survival time (Plasmodium berghei [3]; 320 mg/kg)	Delta mean survival time (Plasmodium berghei [13]; 640 mg/kg)	Delta mean survival time (Plasmodium berghei [13])
COc1ccccc1C1CC(=O)c2c(n(O)c3ccc(Cl)cc3c2=O)C1 (stereo not drawn)	3	0.8	2.2	1.8	2.2													
OCCNCC/N=C1\CC(c2ccc(Cl)cc2Cl)Cc2nc3ccc(Cl)cc3c(O)c21 (stereo not drawn)						5	5	5	5	5	5							
CCN(CC)CC(C)(C)C/N=C1\CC(c2ccc(Cl)cc2Cl)Cc2nc3ccc(Cl)cc3c(O)c21 (stereo not drawn)		12.7			13.7	5	3	5	4	5	5							
CCN(CC)CCCCCCC/N=C1\CC(c2ccc(Cl)cc2Cl)Cc2nc3ccc(Cl)cc3c(O)c21 (stereo not drawn)		6.7	3.7		9.7	4	4	4	4	5	5	0.7						
CCN(CC)CCCC(C)/N=C1\CC(c2ccc(Cl)cc2Cl)Cc2nc3ccc(Cl)cc3c(O)c21 (stereo not drawn)		10.2			13.7	5	3	5	4	5	5							
O=c1c2c(n(O)c3ccc(Cl)cc13)CC(c1ccc(C(F)(F)F)cc1)C/C2=N\CCCN1CCCCC1 (stereo not drawn)	4	8.5		12	10	5		5	3	1	3							
O=c1c2c(n(O)c3ccc(Cl)cc13)CC(c1ccc(C(F)(F)F)cc1)C/C2=N\CCCN(CCO)CCO (stereo not drawn)		12		9.5	14.8	5	2	5	4	5	1							
CC1C(=O)c2c(n(O)c3ccc(Cl)cc3c2=O)CC1c1ccc(Cl)c(Cl)c1 (stereo not drawn)		7.6			9.6	5	3	5	4	5	5							
O=C1CC(c2ccc(C(F)(F)F)cc2)Cc2nc3ccc(Cl)cc3c(O)c21 (stereo not drawn)		8.9		9.4	9.9	5	1	5	2	5	4							
O=C1CC(c2ccc(Cl)cc2Cl)Cc2c1c(=O)c1cc(Cl)ccc1n2O (stereo not drawn)		1.9				5	2	5	5	5	5							
O=C1CC(c2ccc(Cl)cc2Cl)Cc2nc3ccc(Cl)cc3c(O)c21 (stereo not drawn)		10.3		15.8	18.1	4	2	5	3	5	4	17.8						
CCN(CC)CC/N=C1\CC(c2ccc(Cl)c(Cl)c2)Cc2c1c(=O)c1cc(Cl)ccc1n2O (stereo not drawn)		10.5		12.7	8.8	5	1	5	3	5	3							
CSc1ccc(C2C/C(=N\CCCN(C)C)c3c(nc4ccc(Cl)cc4c3O)C2)cc1 (stereo not drawn)	1	2.8	12.8	4	3.4	1		3		4	1	9.8						
CC1C(=O)c2c(n(O)c3ccc(Cl)cc3c2=O)CC1c1ccc(Cl)cc1Cl (stereo not drawn)		10.7				5	2	5	5	5	5							
CCN(CC)CCCC/N=C1\CC(c2ccc(C(F)(F)F)cc2)Cc2nc3ccc(Cl)cc3c(O)c21 (stereo not drawn)		18.6			13.6	5	2	5	4	5	5							
CCCCCCC/N=C1\CC(c2ccc(C(F)(F)F)cc2)Cc2c1c(=O)c1cc(Cl)ccc1n2O (stereo not drawn)	1		14.7		4.3	5		3		4	5							
N=C1CC(c2ccc(C(F)(F)F)cc2)Cc2nc3ccc(Cl)cc3c(O)c21 (stereo not drawn)		11.2				5	1	5	5	5	5							
CN(C)CCC/N=C1/c2c([nH]c3ccc(Cl)cc3c2=O)CC(c2ccc(Cl)c(Cl)c2)C1Cc1ccccc1 (stereo not drawn)	5	-0.1	7.7	0.7	0.5							6.1						
CC1/C(=N\CCCN(C)C)c2c(nc3ccc(Cl)cc3c2O)CC1c1ccc(C(F)(F)F)cc1 (stereo in doubt; trans)								4		1			5	1	11	3.7	2.7	
O=C1CC(c2ccc(C(F)(F)F)cc2)Cc2c1c(=O)c1cc(Cl)ccc1n2O (stereo not drawn) [FLOXACRINE]		8.9				5	4	5	5	3	5							3.4
